The record followed here is ChEMBL document CHEMBL1137007, “Synthesis of 4-substituted pyrido[2,3-d]pyrimidin-4(1H)-one as analgesic and anti-inflammatory agents” (Bioorg Med Chem Lett, 2009).

Series [1] concerns Rattus norvegicus. Briefly: Toxicity in Wistar albino rat assessed as ulcer index at 20 mg/kg, ip administered once daily for 3 days. Type of series: organism-based. Set-up: dose 20 mg/kg, route intraperitoneal. As to conditions: in vivo, 72 h. In a few lines:
(§1)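 Wistar albino rats of either sex (150–200 g), six per group, housed at 25 °C, 45–55% RH, 12-h light/dark cycle and acclimatized one week. Dosing was intraperitoneal as a suspension in 10% v/v Tween-80, with a vehicle-only control group. Animals were fasted 36 h, then pylorus-ligated (Shay method) on day 4 and sacrificed 4 h later for ulcer index. Values are mean ± SEM (n = 6), analysed by one-way ANOVA.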

Series [2] concerns Mus musculus. The experiment in a line: Analgesic activity in Wister albino mice at 10 mg/kg, po after 2 hrs by tail-flick test.
The test system of series [3] is Mus musculus. Briefly: Analgesic activity in Wister albino mice at 20 mg/kg, po after 30 mins by tail-flick test.
In series [4] the test system is Mus musculus. Briefly: Analgesic activity in Wister albino mice at 10 mg/kg, po after 3 hrs by tail-flick test.
Series [5] has as its system Rattus norvegicus. Briefly: Antiinflammatory activity in rat assessed as inhibition of carrageenan-induced paw oedema at 20 mg/kg, po after 1 hr. The series is classed as functional. Set-up: scale not given: the % may be the effect or the level left. Put shortly: (§2)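 Rats, six per group, were dosed orally (10 or 20 mg/kg, suspension in 1% carboxymethyl cellulose) before carrageenan paw injection. Paw volume was read by mercury-displacement plethysmography just before and 30 min, 1, 2 and 3 h after carrageenan. %inhibition = 100[1 − (a − x)/(b − y)], with the test group's pre/post volumes set against the vehicle control group's. Reported as mean ± SEM (n = 6) with ANOVA.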

Series [6] concerns Rattus norvegicus. Briefly: Antiinflammatory activity in rat assessed as inhibition of carrageenan-induced paw oedema at 20 mg/kg, po after 2 hrs. The series is classed as functional. On the set-up: scale not given: the % may be the effect or the level left. In a few lines:
as §2

In series [7] the test system is Mus musculus. The experiment in a line: Analgesic activity in Wister albino mice at 20 mg/kg, po after 2 hrs by tail-flick test.
The test system of series [8] is Mus musculus. Briefly: Analgesic activity in Wister albino mice at 10 mg/kg, po after 1 hr by tail-flick test.
In series [9] the test system is Rattus norvegicus. The experiment in a line: Antiinflammatory activity in rat assessed as inhibition of carrageenan-induced paw oedema at 10 mg/kg, po after 30 mins. Type of series: functional. Set-up: scale not given: the % may be the effect or the level left. In a few lines:
as §2

Series [10] deals with Mus musculus. The experiment in a line: Analgesic activity in Wister albino mice at 10 mg/kg, po after 30 mins by tail-flick test.
The subject of series [11] is Rattus norvegicus. Briefly: Antiinflammatory activity in rat assessed as inhibition of carrageenan-induced paw oedema at 10 mg/kg, po after 3 hrs. The series is classed as functional. Set-up: scale not given: the % may be the effect or the level left. Put shortly: as §2
Series [12] relates to Mus musculus. Briefly: Analgesic activity in Wister albino mice at 20 mg/kg, po after 1 hr by tail-flick test.
Series [13] relates to Rattus norvegicus. Briefly: Antiinflammatory activity in rat assessed as inhibition of carrageenan-induced paw oedema at 20 mg/kg, po after 30 mins. On the set-up: scale not given: the % may be the effect or the level left. The series is classed as functional. Put shortly: as §2
Series [14] relates to Rattus norvegicus. The experiment in a line: Antiinflammatory activity in rat assessed as inhibition of carrageenan-induced paw oedema at 10 mg/kg, po after 2 hrs. On the set-up: scale not given: the % may be the effect or the level left. The series is classed as functional. In a few lines:
as §2

The test system of series [15] is Rattus norvegicus. Briefly: Antiinflammatory activity in rat assessed as inhibition of carrageenan-induced paw oedema at 20 mg/kg, po after 3 hrs. Type of series: functional. On the set-up: scale not given: the % may be the effect or the level left. In a few lines: as §2
For series [16], the system named is Mus musculus. Briefly: Analgesic activity in Wister albino mice at 20 mg/kg, po after 3 hrs by tail-flick test.
Series [17] has as its system Rattus norvegicus. Briefly: Antiinflammatory activity in rat assessed as inhibition of carrageenan-induced paw oedema at 10 mg/kg, po after 1 hr. Type of series: functional. Set-up: scale not given: the % may be the effect or the level left. Put shortly: as §2
Series [18] has as its system Mus musculus. The experiment in a line: Analgesic activity in Wister albino mouse at 20 mg/kg, po after 1 hr by tail-flick test.
Series [19] has as its system Rattus norvegicus. Briefly: Toxicity in Wistar albino rat assessed as ulcer index at 200 mg/kg, ip administered once daily for 3 days. The series is classed as organism-based. On the set-up: dose 200 mg/kg, route intraperitoneal. As to conditions: in vivo, 72 h. In a few lines:
as §1

On to `Nc1ncnc2nc3[nH]c(=S)[nH]c(=O)c3c(-c3ccc(N4CCCCC4)cc3)c12`, for which, in the series with Rattus norvegicus [1], the UI was 0.58. For the same compound, the Activity with Mus musculus [2] worked out at 52%; in the series on Mus musculus [3] it was 55%; in the series on Mus musculus [4], 32%; with Rattus norvegicus [5], 45%; with Rattus norvegicus [6], 48%; with Mus musculus [7], 59%. The Activity stood at 49% with Mus musculus [8]; 33% with Rattus norvegicus [9]; 41% in the series on Mus musculus [10]; 32% in the series with Rattus norvegicus [11]; 57% in the series with Mus musculus [12]; 42% in the series on Rattus norvegicus [13]. For the same compound, the Activity in the series with Rattus norvegicus [14] is given as 40%; in the series with Rattus norvegicus [15], 39%; in the series on Mus musculus [16] it was 38%; with Rattus norvegicus [17] it was 39%.
For the compound `N#Cc1c(N)nc2[nH]c(=S)[nH]c(=O)c2c1-c1ccc(N2CCOCC2)cc1`, the UI with Rattus norvegicus [1] turned out to be 0.54. For the same compound, the Activity in the series on Mus musculus [2] stood at 53%; in the series with Mus musculus [3] it was 59%; with Mus musculus [4] it was 31%; with Rattus norvegicus [5], 61%; in the series on Rattus norvegicus [6], 63%; with Mus musculus [7], 66%. The Activity was found to be 47% in the series with Mus musculus [8]; 41% with Rattus norvegicus [9]; 45% with Mus musculus [10]; 36% in the series with Rattus norvegicus [11]; 63% in the series on Mus musculus [12]; 50% in the series with Rattus norvegicus [13]. Further, the Activity in the series on Rattus norvegicus [14] is on record as 50%; in the series on Rattus norvegicus [15] it was 47%; with Mus musculus [16], 43%; in the series with Rattus norvegicus [17], 48%.
`CN1CCN(c2ccc(-c3c(C#N)c(N)nc4[nH]c(=S)[nH]c(=O)c34)cc2)CC1`: the UI in the series with Rattus norvegicus [1] turned out to be 0.51. The Activity is reported as 64% in the series on Mus musculus [2]; 67% in the series with Mus musculus [3]; 44% with Mus musculus [4]; 55% in the series on Rattus norvegicus [5]; 60% with Rattus norvegicus [6]; 72% in the series on Mus musculus [7]. Further, the Activity was 60% with Mus musculus [8]; 39% in the series on Rattus norvegicus [9]; 53% in the series with Mus musculus [10]; 31% in the series with Rattus norvegicus [11]; 68% in the series on Mus musculus [12]; 48% with Rattus norvegicus [13]. Moreover, the Activity is recorded as 46% with Rattus norvegicus [14], 37% with Rattus norvegicus [15], 52% in the series on Mus musculus [16] and 40% in the series on Rattus norvegicus [17].
With `N#Cc1c(N)nc2[nH]c(=S)[nH]c(=O)c2c1-c1ccc(N2CCCCC2)cc1`, in the series with Rattus norvegicus [1], the UI amounted to 0.58. The Activity in the series with Mus musculus [2] is given as 55%; in the series on Mus musculus [3], 63%; in the series on Mus musculus [4], 39%; in the series with Rattus norvegicus [5] it was 49%; in the series on Rattus norvegicus [6], 51%; in the series on Mus musculus [7], 69%. In addition, the Activity in the series on Mus musculus [18] is on record as 64%; in the series on Mus musculus [8], 51%; with Rattus norvegicus [9], 35%; in the series with Mus musculus [10], 46%; in the series on Rattus norvegicus [11] it was 29%; in the series with Rattus norvegicus [13], 45%. Further, the Activity in the series with Rattus norvegicus [14] amounted to 45%; with Rattus norvegicus [15], 36%; with Mus musculus [16] it was 47%; in the series with Rattus norvegicus [17], 37%.
As for `CC(=O)Oc1ccccc1C(=O)O` [ASPIRIN], in the series on Rattus norvegicus [19], the UI was 1.73.
Regarding `O=C([O-])Cc1ccccc1Nc1c(Cl)cccc1Cl.[Na+]` [DICLOFENAC SODIUM], in the series on Rattus norvegicus [1], the UI was 1.65. Also, the Activity is 45% in the series on Mus musculus [2]; 46% in the series with Mus musculus [3]; 33% in the series with Mus musculus [4]; 52% in the series with Rattus norvegicus [5]; 60% with Rattus norvegicus [6]; 62% with Mus musculus [7]. The Activity with Mus musculus [8] is 43%; with Rattus norvegicus [9], 32%; with Mus musculus [10], 37%; with Rattus norvegicus [11], 33%; with Mus musculus [12], 55%; with Rattus norvegicus [13], 45%. For the same compound, the Activity in the series on Rattus norvegicus [14] is given as 39%; in the series with Rattus norvegicus [15] it was 42%; with Mus musculus [16], 39%; in the series on Rattus norvegicus [17] it was 38%.
